Consider one compound from ChEMBL document CHEMBL1157061, “Polybioside, a neuroactive compound from the venom of the social wasp Polybia paulista” (J Nat Prod, 2010).

Active and inactive are the calls of the source. The calls are words filed in the database; no cut-off is given here.

Data set [1] deals with Brain. The data set is described as follows: Neuronal activity in Wistar rat brain dorsal intermediate nucleus assessed as c-Fos-immunoreactive neurons at 0.1 ug/ul, icv after 2 hrs by immunohistochemistry analysis. The class given is functional, tissue-based. An outline of the steps: (§1)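 Adult male Wistar rats (250-300 g) were acclimated for one week and handled twice daily. An ICV cannula was placed about 2 h before dosing. Compound was given ICV in 10 µL 0.9% saline; saline-only controls (n = 3). After 2 h, rats were perfused with 4% formaldehyde (pH 9.5). Coronal 30 µm sections were stained with rabbit anti-c-Fos (1:5000, 18 h, RT), biotinylated goat anti-rabbit, ABC and DAB, with thionin counterstain. Immunoreactive cells were counted in fixed areas; Student's t-test, p<0.05.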

The subject of data set [2] is Rattus norvegicus. The data set is described as follows: Neurotoxicity in Wistar rat assessed as tonic clonic crises at 10 ng/kg, icv up to 10 mins. Format: toxicity, organism-based. The following applies: in vivo, icv_or_intrathecal, 1e-05 mg/kg. An outline of the steps: (§2)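 Adult male Wistar rats (250-300 g, acclimated one week) received 10 ng/kg ICV in 0.9% saline through a cannula placed about 2 h earlier. Behaviour was observed afterwards, including convulsions, piloerection and eye signs. Sensorimotor reflexes were scored by righting reflex and wire suspension test, with follow-up to recovery at 80 min.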

For data set [3], the system named is Rattus norvegicus. The data set is described as follows: Neuronal activity in Wistar rat brain rhomboid nucleus assessed as c-Fos-immunoreactive neurons at 0.1 ug/ul, icv after 2 hrs by immunohistochemistry analysis. The following applies: Rhomboidal nucleus. The class given is functional, tissue-based. An outline of the steps: as §1
Data set [4] deals with Rattus norvegicus. In words: Neuronal activity in Wistar rat brain lateral septal nucleus dorsal assessed as c-Fos-immunoreactive neurons at 0.1 ug/ul, icv after 2 hrs by immunohistochemistry analysis. The class given is functional, tissue-based. An outline of the steps: as §1
In data set [5] the test system is Rattus norvegicus. The data set is described as follows: Neurotoxicity in Wistar rat assessed as localized diffuse piloerection on head at 10 ng/kg, icv up to 10 mins. The class given is toxicity, organism-based. The following applies: in vivo, icv_or_intrathecal, 1e-05 mg/kg. A digest of the protocol:
as §2

The test system of data set [6] is Rattus norvegicus. The data set is described as follows: Neuronal activity in Wistar rat brain piriform cortex assessed as c-Fos-immunoreactive neurons at 0.1 ug/ul, icv after 2 hrs by immunohistochemistry analysis. Format: functional, tissue-based. A digest of the protocol:
as §1

Data set [7] concerns Brain. In words: Neuronal activity in Wistar rat brain anterior hyphalamic area assessed as c-Fos-immunoreactive neurons at 0.1 ug/ul, icv after 2 hrs by immunohistochemistry analysis. The class given is functional, tissue-based. A digest of the protocol: as §1
Data set [8] deals with Rattus norvegicus. The data set is described as follows: Neurotoxicity in Wistar rat assessed as loss of sensor motor reflexes at 10 ng/kg, icv after 30 mins by wire suspension test. The class given is toxicity, organism-based. The note with it: in vivo, icv_or_intrathecal, 1e-05 mg/kg, 0.5 h. A digest of the protocol: as §2
For data set [9], the system named is Rattus norvegicus. In words: Neurotoxicity in Wistar rat assessed as localized diffuse piloerection around neck at 10 ng/kg, icv up to 10 mins. The class given is toxicity, organism-based. The note with it: in vivo, icv_or_intrathecal, 1e-05 mg/kg. A digest of the protocol: as §2
Data set [10] has as its system Thalamus. The data set is described as follows: Neuronal activity in Wistar rat brain paraventricular nucleus of thalamus assessed as c-Fos-immunoreactive neurons at 0.1 ug/ul, icv after 2 hrs by immunohistochemistry analysis. Format: functional, tissue-based. An outline of the steps: as §1
For data set [11], the system named is Rattus norvegicus. In words: Neurotoxicity in Wistar rat at 100 ng/kg, iv. The class given is toxicity, organism-based. The following applies: in vivo, 0.0001 mg/kg. A digest of the protocol: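 Given peripherally at 100 ng/kg through an intravenous catheter placed in Wistar rats anaesthetised with chloral hydrate (7%, 350 mg/kg ip), to test passage across the blood-brain barrier; behaviour was then observed.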

In data set [12] the test system is Hypothalamus. In words: Neuronal activity in Wistar rat brain paraventricular nucleus of hypothalamus assessed as c-Fos-immunoreactive neurons at 0.1 ug/ul, icv after 2 hrs by immunohistochemistry analysis. The class given is functional, tissue-based. A digest of the protocol: as §1
For data set [13], the system named is Hippocampus. The data set is described as follows: Neuronal activity in Wistar rat brain hippocampus assessed as c-Fos-immunoreactive neurons at 0.1 ug/ul, icv after 2 hrs by immunohistochemistry analysis. Format: functional, tissue-based. An outline of the steps: as §1
In data set [14] the test system is Rattus norvegicus. In words: Neurotoxicity in Wistar rat assessed as partial closing of eyelids with porphyrin accumulation at 10 ng/kg, icv after 10 mins up to 30 mins. The following applies: in vivo, icv_or_intrathecal, 1e-05 mg/kg. Format: toxicity, organism-based, Eyelid. An outline of the steps: as §2
Data set [15] has as its system Brain. The data set is described as follows: Neuronal activity in Wistar rat brain reuniens nucleus assessed as c-Fos-immunoreactive neurons at 0.1 ug/ul, icv after 2 hrs by immunohistochemistry analysis. Format: functional, tissue-based. An outline of the steps: as §1
Data set [16] has as its system Rattus norvegicus. In words: Neurotoxicity in Wistar rat assessed as convulsion at 10 ng/kg, icv after 5 mins. Format: toxicity, organism-based. The following applies: in vivo, icv_or_intrathecal, 1e-05 mg/kg. A digest of the protocol: as §2
Data set [17] deals with Brain. In words: Neuronal activity in Wistar rat brain dorsomedial hyphalamic nucleus assessed as c-Fos-immunoreactive neurons at 0.1 ug/ul, icv after 2 hrs by immunohistochemistry analysis. The class given is functional, tissue-based. A digest of the protocol:
as §1

As to `N=C(CCc1c[nH]cn1)O[C@H]1O[C@H](CO)[C@@H](O)[C@H](O)[C@H]1O` [POLYBIOSIDE], the outcome in data set [1], in [3], in [4], in data set [6], in [7] and in data set [10] was Active. Further, the result in data set [12], in data set [13], in [15] and in [17] was Active. The Activity entry in data set [2], in data set [5], in data set [8], in data set [9], in data set [11] and in data set [14] was “Toxic” throughout. The Activity result in [16] was “Toxic”.
